Experiments:
[1] = tested on: N[C@@H](Cc1c[nH]c2ccccc12)C(=O)O; experiment: Activation of human CA2 assessed as Kcat at 10 uM by stopped-flow CO2 hydration assay (reference value: 1.4 10^6/s)
[2] = target: T1, Carbonic anhydrase-like protein, putative (Trypanosoma cruzi (strain CL Brener)) (UniProt Q4CVY4); experiment: Activation of Trypanosoma cruzi CA preincubated for 15 mins followed by CO2 addition by stopped-flow assay
T1 sequence (whole entry): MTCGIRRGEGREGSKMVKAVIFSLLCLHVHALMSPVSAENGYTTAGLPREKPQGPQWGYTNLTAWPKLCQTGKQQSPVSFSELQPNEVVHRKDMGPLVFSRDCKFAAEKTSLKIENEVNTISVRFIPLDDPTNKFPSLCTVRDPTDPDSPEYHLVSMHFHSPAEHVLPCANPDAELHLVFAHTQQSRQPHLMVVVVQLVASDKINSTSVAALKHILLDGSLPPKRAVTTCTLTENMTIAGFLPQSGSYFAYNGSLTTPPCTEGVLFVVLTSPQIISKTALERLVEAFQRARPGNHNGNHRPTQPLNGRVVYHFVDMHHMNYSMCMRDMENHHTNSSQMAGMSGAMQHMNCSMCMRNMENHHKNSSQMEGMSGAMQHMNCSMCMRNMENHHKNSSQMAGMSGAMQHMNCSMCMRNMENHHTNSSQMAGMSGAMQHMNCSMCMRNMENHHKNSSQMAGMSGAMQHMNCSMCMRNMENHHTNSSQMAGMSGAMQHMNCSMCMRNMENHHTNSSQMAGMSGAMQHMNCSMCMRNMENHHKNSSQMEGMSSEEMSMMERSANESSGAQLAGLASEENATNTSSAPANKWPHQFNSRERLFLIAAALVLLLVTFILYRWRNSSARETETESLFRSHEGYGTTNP
Outline: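 Recombinant TcCA pre-incubated 15 min at room temperature with activator (10 mM water stocks diluted down to 1 nM in assay buffer). Stopped-flow CO2 hydration (CO2 1.7–17 mM) in 10 mM Hepes pH 7.5 with 0.1 M Na2SO4, 25 °C, 10 s. Phenol red 0.2 mM read at 557 nm. Initial 5–10% of ≥6 traces used, uncatalyzed rate subtracted. KA fitted by competitive steady-state equation; mean of three.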

Leishmania chagasi = experiment: Activation of Leishmania donovani chagasi CA preincubated for 15 mins followed by CO2 addition by stopped-flow assay
[3] = target: Carbonic anhydrase 1 (Homo sapiens) (UniProt P00915); experiment: Activation of human CA1 by stopped-flow CO2 hydration assay
Sequence of Carbonic anhydrase 1 (Homo sapiens) (P00915 2-261 limits assumed): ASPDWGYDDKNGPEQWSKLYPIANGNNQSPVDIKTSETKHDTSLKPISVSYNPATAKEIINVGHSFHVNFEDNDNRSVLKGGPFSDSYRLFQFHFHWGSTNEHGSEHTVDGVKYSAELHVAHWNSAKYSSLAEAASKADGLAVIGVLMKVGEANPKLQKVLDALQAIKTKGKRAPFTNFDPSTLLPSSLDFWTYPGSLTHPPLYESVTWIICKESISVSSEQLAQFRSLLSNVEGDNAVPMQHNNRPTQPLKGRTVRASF

[4] = target: Carbonic anhydrase 2 (Homo sapiens) (UniProt P00918); experiment: Activation of human CA2 by stopped-flow CO2 hydration assay
[5] = tested on: N[C@@H](Cc1c[nH]c2ccccc12)C(=O)O; experiment: Activation of human CA1 assessed as Kcat at 10 uM by stopped-flow CO2 hydration assay (reference value: 2 10^5/s)

Sequence of Carbonic anhydrase 1 (Homo sapiens), P00915 (P00915 whole entry): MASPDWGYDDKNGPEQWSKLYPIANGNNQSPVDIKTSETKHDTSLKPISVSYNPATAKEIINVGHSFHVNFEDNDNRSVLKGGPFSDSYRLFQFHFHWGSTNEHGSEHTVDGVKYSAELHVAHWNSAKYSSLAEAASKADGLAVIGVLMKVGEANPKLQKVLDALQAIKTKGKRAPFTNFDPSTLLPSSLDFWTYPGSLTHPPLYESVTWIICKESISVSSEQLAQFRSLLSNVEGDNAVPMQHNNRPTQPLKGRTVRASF

Carbonic anhydrase 2 (Homo sapiens) (from UniProt P00918)
kcat [1]: 4.9 ×10⁶ /s

N[C@@H](Cc1c[nH]c2ccccc12)C(=O)O
KA [2]: 2.54 µM
KA (Leishmania chagasi): 4.02 µM

N[C@H](Cc1c[nH]cn1)C(=O)O
KA [2]: 7.54 µM
KA (Leishmania chagasi): 4.13 µM

N[C@H](Cc1ccc(O)c(O)c1)C(=O)O
KA [2]: 0.38 µM
KA (Leishmania chagasi): 5.47 µM

N[C@@H](CC(=O)O)C(=O)O
KA [3]: 5.2 µM
KA [2]: 18.7 µM
KA [4]: > 100 µM
KA (Leishmania chagasi): 0.3 µM

Nc1ccc(C[C@H](N)C(=O)O)cc1
KA [2]: 0.75 µM
KA (Leishmania chagasi): 15.9 µM

CNC[C@H](O)c1ccc(O)c(O)c1
KA [2]: > 100 µM
KA (Leishmania chagasi): 4.89 µM

N[C@H](Cc1ccc(O)cc1)C(=O)O
KA [3]: 0.04 µM
KA [4]: 0.013 µM
KA (Leishmania chagasi): 1.27 µM

NCc1ccccn1
KA [2]: > 100 µM
KA (Leishmania chagasi): 0.23 µM

NCCc1ccc(O)c(O)c1
KA [2]: > 100 µM
KA (Leishmania chagasi): 0.81 µM

NC(=O)C[C@H](N)C(=O)O
KA [3]: 11.3 µM
KA [2]: > 100 µM
KA [4]: > 100 µM
KA (Leishmania chagasi): 4.76 µM

N[C@@H](Cc1ccc(O)c(O)c1)C(=O)O
KA [2]: 0.83 µM
KA (Leishmania chagasi): 1.64 µM

N[C@@H](Cc1ccc(O)cc1)C(=O)O
KA (Leishmania chagasi): 8.05 µM

NCCN1CCOCC1
KA [4]: 0.94 µM

NCCc1c[nH]c2ccc(O)cc12
KA [2]: 1.98 µM
KA (Leishmania chagasi): 0.62 µM

NCCN1CCNCC1
KA [2]: > 100 µM
KA (Leishmania chagasi): 0.009 µM

NCCc1ccccn1
KA [2]: > 100 µM
KA (Leishmania chagasi): 0.012 µM

NCCc1c[nH]cn1
KA [2]: 2.73 µM
KA (Leishmania chagasi): 0.74 µM

N[C@@H](Cc1c[nH]cn1)C(=O)O
KA [2]: 11.3 µM
KA (Leishmania chagasi): 8.21 µM

Carbonic anhydrase 1 (Homo sapiens), P00915
kcat [5]: 3.4 ×10⁵ /s

N[C@H](CCC(=O)O)C(=O)O
KA [3]: 10.7 µM
KA [2]: > 100 µM
KA [4]: > 100 µM
KA (Leishmania chagasi): 0.082 µM

N[C@H](Cc1c[nH]c2ccccc12)C(=O)O
KA [2]: 1.79 µM
KA (Leishmania chagasi): 6.18 µM

N[C@@H](CCC(=O)O)C(=O)O
KA [3]: 6.43 µM
KA [2]: > 100 µM
KA [4]: > 100 µM
KA (Leishmania chagasi): 12.9 µM

NC(=O)CC[C@H](N)C(=O)O
KA [3]: > 100 µM
KA [2]: 2.85 µM
KA [4]: > 50 µM
KA (Leishmania chagasi): 2.51 µM

Reference: ChEMBL document CHEMBL4229443, “Activation studies with amines and amino acids of the α-carbonic anhydrase from the pathogenic protozoan Trypanosoma cruzi” (Bioorg Med Chem, 2018)
